In ChEMBL document CHEMBL4689842, “EUbOPEN Chemogenomics Library wave 1” (2021):

Tested on: U2OS
Assay: Multiplex assay against U2OS
Format: toxicity, cell-based
Conditions: human
In short: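 Cells were classed with CellPathfinder machine-learning gating, first as Hoechst high-intensity objects or normal cells, then (normal cells) as healthy, pyknosed or fragmented nuclei, and finally (pyknosed cells) as mitotic or apoptotic. Staining of live cells at seeding used Hoechst33342, BioTracker Green Microtubule Cytoskeleton Dye, MitoTracker Red and Annexin V Alexa Fluor 680, with imaging on a CQ1 microscope at 37°C and 5% CO2 after compound addition. Tubulin, mitochondrial-mass and membrane-permeability phenotypes are per cents of healthy-nucleus cells.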

[1] = 12 h, 1 µM, compound concentration 1 uM, replicate 1
[2] = 12 h, 1 µM, compound concentration 1 uM, replicate 2
[3] = 12 h, 10 µM, compound concentration 10 uM, replicate 1
[4] = 12 h, 10 µM, compound concentration 10 uM, replicate 2
[5] = 24 h, 1 µM, compound concentration 1 uM, replicate 1
[6] = 24 h, 1 µM, compound concentration 1 uM, replicate 2
[7] = 24 h, 10 µM, compound concentration 10 uM, replicate 1
[8] = 24 h, 10 µM, compound concentration 10 uM, replicate 2
[9] = 48 h, 1 µM, compound concentration 1 uM, replicate 1
[10] = 48 h, 1 µM, compound concentration 1 uM, replicate 2
[11] = 48 h, 10 µM, compound concentration 10 uM, replicate 1
[12] = 48 h, 10 µM, compound concentration 10 uM, replicate 2

## O=C(Cc1ccc(-c2ccc(OCCN3CCOCC3)cc2)cn1)NCc1ccccc1 [TIRBANIBULIN]
[1]
  Population Apoptotic (%): 52%
  Population Fragmented Nuclei (%): 10%
  Population Healthy Nuclei (%): 76%
  Population Hoechst High Intensity Objects (%): 7%
  Population Membrane Permeable-Phenotype (%): 8%
  Population Mitochondria Different-Phenotype (%): 20%
  Population Mitotic Cells (%): 47%
  Population Normal (%): 92%
  Population Pyknosed Nuclei (%): 12%
  Population Tubulin-Different-Phenotype (%): 19%
  Total Cell Count: 172
[2]
  Population Apoptotic (%): 0%
  Population Fragmented Nuclei (%): 5%
  Population Healthy Nuclei (%): 90%
  Population Hoechst High Intensity Objects (%): 12%
  Population Membrane Permeable-Phenotype (%): 9%
  Population Mitochondria Different-Phenotype (%): 21%
  Population Mitotic Cells (%): 100%
  Population Normal (%): 87%
  Population Pyknosed Nuclei (%): 4%
  Population Tubulin-Different-Phenotype (%): 12%
  Total Cell Count: 108
[3]
  Population Apoptotic (%): 21%
  Population Fragmented Nuclei (%): 10%
  Population Healthy Nuclei (%): 72%
  Population Hoechst High Intensity Objects (%): 10%
  Population Membrane Permeable-Phenotype (%): 8%
  Population Mitochondria Different-Phenotype (%): 16%
  Population Mitotic Cells (%): 78%
  Population Normal (%): 89%
  Population Pyknosed Nuclei (%): 16%
  Population Tubulin-Different-Phenotype (%): 10%
  Total Cell Count: 169
[4]
  Population Apoptotic (%): 50%
  Population Fragmented Nuclei (%): 13%
  Population Healthy Nuclei (%): 78%
  Population Membrane Permeable-Phenotype (%): 4%
  Population Mitochondria Different-Phenotype (%): 19%
  Population Mitotic Cells (%): 50%
  Population Pyknosed Nuclei (%): 7%
  Population Tubulin-Different-Phenotype (%): 12%
  Total Cell Count: 81
[5]
  Population Apoptotic (%): 34%
  Population Fragmented Nuclei (%): 20%
  Population Healthy Nuclei (%): 50%
  Population Hoechst High Intensity Objects (%): 8%
  Population Membrane Permeable-Phenotype (%): 9%
  Population Mitochondria Different-Phenotype (%): 35%
  Population Mitotic Cells (%): 65%
  Population Normal (%): 91%
  Population Pyknosed Nuclei (%): 29%
  Population Tubulin-Different-Phenotype (%): 21%
  Total Cell Count: 227
[6]
  Population Apoptotic (%): 61%
  Population Fragmented Nuclei (%): 16%
  Population Healthy Nuclei (%): 66%
  Population Hoechst High Intensity Objects (%): 9%
  Population Membrane Permeable-Phenotype (%): 6%
  Population Mitochondria Different-Phenotype (%): 44%
  Population Mitotic Cells (%): 38%
  Population Normal (%): 90%
  Population Pyknosed Nuclei (%): 17%
  Population Tubulin-Different-Phenotype (%): 10%
  Total Cell Count: 155
[7]
  Population Apoptotic (%): 34%
  Population Fragmented Nuclei (%): 15%
  Population Healthy Nuclei (%): 64%
  Population Hoechst High Intensity Objects (%): 8%
  Population Membrane Permeable-Phenotype (%): 8%
  Population Mitochondria Different-Phenotype (%): 46%
  Population Mitotic Cells (%): 65%
  Population Normal (%): 91%
  Population Pyknosed Nuclei (%): 20%
  Population Tubulin-Different-Phenotype (%): 11%
  Total Cell Count: 160
[8]
  Population Apoptotic (%): 66%
  Population Fragmented Nuclei (%): 19%
  Population Healthy Nuclei (%): 57%
  Population Hoechst High Intensity Objects (%): 10%
  Population Membrane Permeable-Phenotype (%): 10%
  Population Mitochondria Different-Phenotype (%): 40%
  Population Mitotic Cells (%): 33%
  Population Normal (%): 89%
  Population Pyknosed Nuclei (%): 23%
  Population Tubulin-Different-Phenotype (%): 13%
  Total Cell Count: 82
[9]
  Population Apoptotic (%): 67%
  Population Fragmented Nuclei (%): 24%
  Population Healthy Nuclei (%): 40%
  Population Hoechst High Intensity Objects (%): 9%
  Population Membrane Permeable-Phenotype (%): 7%
  Population Mitochondria Different-Phenotype (%): 39%
  Population Mitotic Cells (%): 32%
  Population Normal (%): 90%
  Population Pyknosed Nuclei (%): 35%
  Population Tubulin-Different-Phenotype (%): 25%
  Total Cell Count: 340
[10]
  Population Apoptotic (%): 75%
  Population Fragmented Nuclei (%): 22%
  Population Healthy Nuclei (%): 45%
  Population Hoechst High Intensity Objects (%): 11%
  Population Membrane Permeable-Phenotype (%): 29%
  Population Mitochondria Different-Phenotype (%): 64%
  Population Mitotic Cells (%): 25%
  Population Normal (%): 88%
  Population Pyknosed Nuclei (%): 32%
  Population Tubulin-Different-Phenotype (%): 35%
  Total Cell Count: 239
[11]
  Population Apoptotic (%): 64%
  Population Fragmented Nuclei (%): 24%
  Population Healthy Nuclei (%): 32%
  Population Hoechst High Intensity Objects (%): 10%
  Population Membrane Permeable-Phenotype (%): 15%
  Population Mitochondria Different-Phenotype (%): 63%
  Population Mitotic Cells (%): 35%
  Population Normal (%): 89%
  Population Pyknosed Nuclei (%): 43%
  Population Tubulin-Different-Phenotype (%): 22%
  Total Cell Count: 174
[12]
  Population Apoptotic (%): 70%
  Population Fragmented Nuclei (%): 23%
  Population Healthy Nuclei (%): 45%
  Population Hoechst High Intensity Objects (%): 11%
  Population Membrane Permeable-Phenotype (%): 44%
  Population Mitochondria Different-Phenotype (%): 68%
  Population Mitotic Cells (%): 29%
  Population Normal (%): 88%
  Population Pyknosed Nuclei (%): 30%
  Population Tubulin-Different-Phenotype (%): 36%
  Total Cell Count: 85
